Measurements as given in PubChem BioAssay AID540281 (Sanford-Burnham Center for Chemical Genomics, 2011).
Values joined by “and” are separate entries in the source; they are usually repeats but may differ in a detail not shown here. Identical values can stand only once. Hit rate of the full screen: of about 2,500 compounds, about 1,500 (60%) were called active. The set was probably picked from earlier hits. The list is a sample of the results. Unmarked numbers belong to inactive results.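 How the source made its calls: active means inhibition of at least 30% at 20 µM; inactive means the rest.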

Target: Carboxy-terminal domain RNA polymerase II polypeptide A small phosphatase 1 (Homo sapiens) (UniProt Q9GZU7)
Assay: Scp-1 phosphatase inhibitors, retest, confirmation, biochemical, colorimetric, single concentration (AID 540281);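 further: plate controls were DMSO with enzyme for no effect and buffer wells lacking enzyme for full effect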
Details: recombinant SCP-1 catalytic domain, phosphate release, malachite green absorbance; at 20 µM; active compounds read high
Procedure, shortened: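 Assay system: SCP-1 catalytic fragment (residues 76-261). Schedule: 45 min enzyme reaction at room temperature. Medium: Tris acetate pH 5.5 buffer with Mg2+ and detergent. Compound: one dose, 20 µM final, 1.0% DMSO. Reagent: Phospho-17-mer peptide substrate. Detection: absorbance at 630 nm, free phosphate colorimetry.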

Chain of Carboxy-terminal domain RNA polymerase II polypeptide A small phosphatase 1 (Homo sapiens) (Q9GZU7 76-261 limits assumed): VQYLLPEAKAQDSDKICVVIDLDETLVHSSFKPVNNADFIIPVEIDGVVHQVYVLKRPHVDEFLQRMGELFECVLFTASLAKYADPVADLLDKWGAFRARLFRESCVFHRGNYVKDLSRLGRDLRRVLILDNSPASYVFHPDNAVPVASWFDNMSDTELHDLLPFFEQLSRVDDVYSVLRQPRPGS

| Structure (SMILES) | inhibition |
| --- | --- |
| ON=C1/C(=N\O)CC2(C/C1=N/O)OCCO2 | 36.9% (active) |
| COc1cccc2cc(-c3cc(=O)oc4cc(C)c(O)cc34)oc12 | 57.7% (active) |
| N#CC1=C(SCc2ccccc2)NC(=O)C(C#N)C12CCCC2 (stereo not drawn) | 9.2% |
| Cc1nnc(SCC(=O)Nc2ccc(S(=O)(=O)Nc3ccc(Cl)nn3)cc2)s1 | 58.2% (active) |
| O=C(Nc1cccc(F)c1)[C@@H]1CCCN1 | 0.82% |
| Cc1c([N+](=O)[O-])c(N)nn1C | 3.58% |
| C[C@H](CO)N1C[C@H](C)[C@H](CN(C)C(=O)Nc2ccc(C(F)(F)F)cc2)Oc2c(NC(=O)c3ccncc3)cccc2C1=O | 44.3% (active) |
| O=C(COC(=O)c1cnc(Cl)c(Cl)c1)NCc1ccco1 | 44.4% (active) |
| O=C(CNC(=O)C(c1ccccc1)c1ccccc1)N/N=C\c1ccc2c(c1)OCO2 | -8.05% |
| Cc1cc(C(=O)OCC(=O)NCc2ccco2)c(C)n1-c1ccccc1 | 67.3% (active) |
| CCCc1nc(-c2cc3cc(C)ccc3[nH]c2=O)no1 | 84.7% (active) |
| COc1ccc(Cc2nnc(NC(=O)Cc3cccs3)s2)cc1 | 77.3% (active) |
| COC(=O)c1ccc(-c2c(-c3ccccc3)ncc3cc(OC)c(OC)cc23)cc1 | -1.8% |
| Cn1c(N)c(C(=O)COC(=O)c2ccc3ccccc3c2)c(=O)n(C)c1=O | -18.1% |
| CN(CC(=O)Nc1cccc(F)c1)C(=O)C1CC(=O)N(CCc2ccccc2)C1 (stereo not drawn) | -11.8% |
| N#Cc1ccccc1CN1C(=O)S/C(=C/c2cccn2-c2cccc(C(=O)O)c2)C1=O | 67% (active) |
| O=C(Cn1cc(/C=N/NC(=O)c2cccc(C(F)(F)F)c2)c2ccccc21)Nc1ccc(F)cc1 | 39.4% (active) |
| O=C(N/N=C/c1ccco1)c1ccc(C(=O)N/N=C/c2ccco2)o1 | 56.8% (active) |
| COc1ccc(OC)c(NC(=O)CSc2nc(-c3ccccc3)cc(=O)[nH]2)c1 | -9.58% |
| O=[N+]([O-])c1cc(S(=O)(=O)Nc2cccc(Cl)c2)ccc1N=Nc1c(O)[nH]c2ccccc12 | 8.78% |
| CSc1ccc(/C=N/NC(=O)c2cccc(Cl)c2)cc1 | 59.9% (active) |
| CCCCCN1CC(O)=C(c2nc(-c3ccc(Cl)cc3)cs2)C1=N | 71.5% (active) |
| COc1cccc(NC(C)=[N+](C)CCNS(=O)(=O)c2ccc(Cl)cc2)c1 | 92.4% (active) |
| COC(=O)C[n+]1cccc2ccccc21 | 21% |

| Structure (SMILES) | inhibition |
| --- | --- |
| O=C(c1ccc(CS(=O)(=O)c2ccccc2)o1)N1CCN(c2ccccc2)CC1 | 59.1% (active) |
| O=C(CCS(=O)(=O)c1ccc(Br)cc1)NCCc1ccc(Cl)cc1 | 55.6% (active) |
| C=CC1C(OC2OC(CO)C(O)C(O)C2O)OC=C(C(=O)OC)C1CC1CC(=O)CC(CC(=O)CCc2ccc(O)cc2)O1 (stereo not drawn) | -13.1% |
| Cc1ccc(N=Cc2c(O)n(-c3nccs3)c(=O)c3ccccc23)c(C)c1 | -12.9% |
| Cc1c(CCC(=O)O)c(=O)oc2cc(OCc3ccc(Br)cc3)ccc12 | 38.7% (active) |
| O=C(NNC(=O)c1ccc2ccccc2c1)c1ccc(Cl)cc1 | 57.2% (active) |
| O=C(c1ccc2c(c1)OCO2)N1CCNc2ccccc2C1 | -27.2% |
| Cc1ccc(C(=O)NNC(=O)c2cc3cc4ccccc4nc3s2)cc1 | 61% (active) |
| COc1ccc(Cl)cc1NC(=O)CCS(=O)(=O)c1ccc(Br)cc1 | 62.9% (active) |
| COCCCNc1nc2ccccc2nc1NS(=O)(=O)c1ccc(F)cc1 | -5.57% |
| C[N+](C)(C)CCNC(=O)c1cc[n+](Cc2ccccc2)c(/C=N/O)c1 | 83.3% (active) |
| Cc1ccc(CN2CCN(c3ccccc3Cl)CC2)o1 | -20% |
| C=C1c2cccc(OC)c2O[C@H](C(=O)OCC)[C@@H]1CCCCCC | 88% (active) |
| CCC(=O)Nc1ccccc1N1CCN(S(C)(=O)=O)CC1 | -7.14% |
| O=C(Nc1cc(S(=O)(=O)N2CCCCC2)ccc1Cl)C1COc2ccccc2O1 (stereo not drawn) | 65.1% (active) |
| Cc1ccn2c(=O)nc(SCC(=O)NCc3ccc4c(c3)OCO4)nc2c1 | 57.6% (active) |
| C[C@H](CO)N1C[C@H](C)[C@@H](CN(C)C(=O)NC2CCCCC2)Oc2ccc(NC(=O)c3ccncc3)cc2C1=O | 6.94% |
| C=Cc1ccc(C(=O)N2CCCC(CCC(=O)N3CCN(c4ccccn4)CC3)C2)cc1 (stereo not drawn) | 67% (active) |
| Cc1ccc(S(=O)(=O)Nc2ccc3c(c2)C(=O)N([C@H](C)CO)C[C@@H](C)[C@@H](CN(C)C(=O)Nc2cccc4ccccc24)O3)cc1 | 5.11% |
| COc1cc(SC)ccc1C(=O)NNC(=O)C1COc2ccccc2O1 (stereo not drawn) | 5.11% |
| CNS(=O)(=O)c1cccc(C(=O)OCC(=O)N2c3ccccc3NC(=O)C2(C)C)c1 | 48.6% (active) |
| O=C(NN1C(=O)C2C3C=CC(O3)C2C1=O)c1ccccc1 (stereo not drawn) | -10.8% |
| O=C1CCC(CCC(=O)N2CCCC(C(=O)c3ccc(Cl)cc3)C2)=NN1 (stereo not drawn) | -8.97% |
| O=C(c1cc2c(s1)CCC2)N1CCN(c2ccccc2)CC1 | 31.4% (active) |

| Structure (SMILES) | inhibition |
| --- | --- |
| CC(=O)Nc1ccccc1Sc1ccc2c3c(cccc13)C(=O)N(c1ccc(C)cc1)C2=O | 0.82% |
| O=C(COC(=O)c1ccccc1O)NCc1ccco1 | 59.3% (active) |
| C[n+]1ccc(C(=O)NCc2ccccc2)cc1 | 80.1% (active) |
| O=C(COc1ccc(-n2cnnn2)cc1)Nc1ccccc1Cl | 56.8% (active) |
| COc1ccc2[nH]c3c(C)c4cc[n+](C)cc4c(C)c3c2c1 | -2.43% |
| CN(c1ccccc1)S(=O)(=O)c1ccc(Cl)c(C(=O)OCC(=O)NCc2ccco2)c1 | 56.5% (active) |
| Cc1c(Cl)cnc(NC(=O)COC(=O)c2ccc(S(=O)(=O)NCc3ccco3)cc2)c1Cl | 67% (active) |
| Cc1ccc(CCCOC(=O)C[N+]2(C)CCCC2)cc1 | 78.5% (active) |
| Cc1ccc(NC(=O)COc2ccc(/C=N\NC(=O)c3cccnc3)cc2)cc1C | 81% (active) |
| COc1cccc2sc(N(CCCN(C)C)C(=O)C(c3ccccc3)c3ccccc3)nc12 | -18.8% |
| CC1=NNC(=O)C1CCC(=O)N/N=C\c1cccc(Cl)c1 (stereo not drawn) | -18.8% |
| CC[n+]1c(C)n(-c2ccccc2)c2ccc(NC(C)=O)cc21 | 85.8% (active) |
| CC(C)CCOc1ccc(C(=O)C[N+]2(C)CCOCC2)cc1 | 98.7% (active) |
| CO/N=C(\C(=O)N[C@@H]1C(=O)N2C(C(=O)O)=C(COC(C)=O)CS[C@H]12)c1csc(N)n1 (stereo in doubt) | 43.7% (active) |
| COc1cccc(CC(=O)OCC(=O)NCc2ccc3c(c2)OCO3)c1 | -5.6% |
| Nn1cnnc1N/N=C/c1cc([N+](=O)[O-])c(Cl)cc1Cl | 86.2% (active) |
| CCOC(=O)C1CCCN(C(=O)CN(c2ccc(OC)cc2)S(=O)(=O)c2c(C)noc2C)C1 (stereo not drawn) | -13.6% |
| Cc1ccc(NC(=O)c2cc(-c3ccc(C)o3)nc3ccccc23)nc1 | 67.9% (active) |
| N#Cc1c(-c2cccs2)nc(SCC(=O)c2ccc(Br)cc2)[nH]c1=O | 78.5% (active) |
| Cc1ccc(C2(C)NC(=O)N(CC(=O)Nc3ccccc3C(=O)N3CCCCC3)C2=O)cc1 (stereo not drawn) | -13.7% |
| N/C(=N\OC(=O)N1c2ccccc2Sc2ccccc21)c1ccc(Br)cc1 | 46.1% (active) |
| CCc1ccc(NC(=O)CS(=O)CC(=O)NCCCc2ccccc2)cc1 (stereo not drawn) | 93.8% (active) |
| CCOc1ccccc1/C=c1\sc2nc(-c3ccco3)nn2c1=O | 61% (active) |
| Cc1nn(-c2cc(Cl)ccc2N)c(=O)c2ccccc12 | 32.6% (active) |

| Structure (SMILES) | inhibition |
| --- | --- |
| CCCCSc1nnc(-c2ccc(C)cc2)o1 | -16.3% |
| COc1cc(Cl)cc(C2NC(=O)NC(C)=C2C(=O)NCc2ccccc2)c1O (stereo not drawn) | -19.7% and -13.7% |
| CC1CCN(c2ccc(S(=O)(=O)Nc3cc(C(=O)O)cc(C(=O)O)c3)cc2[N+](=O)[O-])CC1 | 51.3% (active) |
| O=C(COC(=O)CCC(=O)c1cccs1)NCc1ccco1 | 75.5% (active) |
| O=C(CN1CCN(c2ccc(Cl)cc2)CC1)c1ccccc1 | -15.3% |
| CC(C)c1ccc(NC(=S)NNc2ccc(Cl)c(C(=O)O)c2)cc1 | 4.8% |
| Cc1ccccc1NC(=O)CN1C(=O)N/C(=C\c2cccn2-c2cccc(C(=O)O)c2)C1=O | 82.2% (active) |
| COc1ccc(N2CCN(C(=O)CSc3nc4cc(OC)c(OC)cc4cc3C#N)CC2)cc1 | 25.3% |
| N#Cc1ccc(C(=O)Nc2cccc3cccnc23)c(F)c1 | 3.88% |
| O=S(=O)(Nc1ccccc1Cl)c1cccc2nsnc12 | 48.1% (active) |
| Cc1ccc(NC(=O)COC(=O)C2C3CC4OC(=O)C2C4C3)cc1Cl (stereo not drawn) | -2.24% |
| Cc1c(CCC(=O)O)c(=O)oc2c(C)c(OCc3ccccc3Cl)ccc12 | 58.5% (active) |
| O=C(CCC(=O)N/N=C/c1ccc(Br)o1)N/N=C/c1ccc(Br)o1 | 40.3% (active) |
| O=C(Nc1cccnc1)c1cc2cc(Br)ccc2oc1=O | 68.8% (active) |
| O=C(COC(=O)c1ccc(F)cc1F)Nc1ncccn1 | 52.5% (active) |
| Cc1oc2c(C)c3oc(=O)c(CC(=O)N[C@@H](CC(C)C)C(=O)N[C@@H](Cc4ccccc4)C(=O)O)c(C)c3cc2c1C | 80.1% (active) |
| Cc1ccc(S(=O)(=O)Nc2nc(C)cc(-n3nc(C)cc3C)n2)cc1 | -2.85% |
| O=C(O)c1ccc(N/N=C/c2ccc3ncccc3c2)cc1 | 39.7% (active) |
| CC1=NN(C(=O)CCc2ccccc2O)C(O)(C(F)(F)F)C1 (stereo not drawn) | -13.9% |
| COc1cccc(CNS(=O)(=O)c2csc(C(N)=O)c2)c1 | -12.2% |
| O=C(Nc1cccc(F)c1)c1cc(-c2ccco2)nc2ccccc12 | 50.4% (active) |
